We go through 26 molecules from ChEMBL document CHEMBL1145069, “Stereospecific synthesis of 5-substituted 2-bisarylthiocyclopentane carboxylic acids as specific matrix metalloproteinase inhibitors” (J Med Chem, 2003).

Series [1] concerns the target Matrix metalloproteinase-9 (Homo sapiens, UniProt P14780). Briefly: Inhibitory activity against matrix metalloprotease-9 (MMP9).
The target in series [2] is 72 kDa type IV collagenase (Homo sapiens, UniProt P08253). Briefly: Inhibitory activity against matrix metalloprotease-2 (MMP2).
A further series deals with Collagenase 3 (Homo sapiens, UniProt P45452). Briefly: Inhibitory activity against matrix metalloprotease-13 (MMP13).
The target of a further series is Stromelysin-1 (Homo sapiens, UniProt P08254). Briefly: Inhibitory activity against matrix metalloprotease-3 (MMP3).
Another series addresses T1, Interstitial collagenase (Homo sapiens, UniProt P03956).
T1 sequence (P03956 whole entry): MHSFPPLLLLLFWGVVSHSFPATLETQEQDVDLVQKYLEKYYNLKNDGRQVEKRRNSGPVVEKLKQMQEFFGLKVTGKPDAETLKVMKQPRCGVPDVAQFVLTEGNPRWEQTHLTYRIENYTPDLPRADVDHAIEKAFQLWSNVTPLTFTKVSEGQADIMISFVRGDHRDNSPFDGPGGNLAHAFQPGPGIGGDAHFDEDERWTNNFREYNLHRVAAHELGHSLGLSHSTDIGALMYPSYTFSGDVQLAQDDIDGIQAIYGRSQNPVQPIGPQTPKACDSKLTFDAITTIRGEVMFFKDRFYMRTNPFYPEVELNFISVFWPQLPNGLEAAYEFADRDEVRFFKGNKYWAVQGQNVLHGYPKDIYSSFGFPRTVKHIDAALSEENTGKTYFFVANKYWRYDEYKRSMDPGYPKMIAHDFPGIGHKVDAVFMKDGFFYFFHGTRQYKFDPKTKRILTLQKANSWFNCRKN
Briefly: Inhibitory activity against matrix metalloprotease-1 (MMP1).

The species named for series [3] is Homo sapiens. The series is described as follows: In vitro absorption was measured in Caco-2 cell. The format is ADME.
The test system of series [4] is Mus musculus. Briefly: Tested for antitumor activity in mice against B16F10 melanoma measured as reduction in number of metastases at 100 mg/kg (ip). The format is functional. The method in brief: (§1)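 B16-F10 cells passaged in vitro, then 2×10^5 cells per mouse injected into the tail vein of B6D2F1 mice in PBS with 0.5% foetal calf serum. 7 mice per group. Dosing i.p. or p.o. 1 h before inoculation, then daily for 3 days (four doses). Lungs collected on day 11 and fixed in Bouin's fluid. Metastases per lung (total and ≥1 mm) given as % of control mean.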

Series [5] is filed under the species Homo sapiens. The series is described as follows: In vitro metabolic stability and first pass metabolism was evaluated in human hepatic microsomes. The format is ADME, Liver.
A further series is filed under the species Rattus norvegicus. The series is described as follows: In vitro metabolic stability and first pass metabolism was evaluated in rat hepatic microsomes. The format is ADME, Liver.
In series [6] the test system is Mus musculus. The series is described as follows: Tested for antitumor activity in mice against B16F10 melanoma measured as reduction in number of metastases at 200 mg/kg (ip). The format is functional. The method in brief:
as §1

In series [7] the test system is Mus musculus. The series is described as follows: Tested for antitumor activity in mice against B16F10 melanoma measured as reduction in number of metastases at 100 mg/kg (po). The format is functional. The method in brief: as §1
The subject of series [8] is Mus musculus. Briefly: Tested for antitumor activity in mice against B16F10 melanoma measured as reduction in number of metastases at 200 mg/kg (po). The format is functional. The method in brief: as §1

Sequence of 72 kDa type IV collagenase (P08253 whole entry): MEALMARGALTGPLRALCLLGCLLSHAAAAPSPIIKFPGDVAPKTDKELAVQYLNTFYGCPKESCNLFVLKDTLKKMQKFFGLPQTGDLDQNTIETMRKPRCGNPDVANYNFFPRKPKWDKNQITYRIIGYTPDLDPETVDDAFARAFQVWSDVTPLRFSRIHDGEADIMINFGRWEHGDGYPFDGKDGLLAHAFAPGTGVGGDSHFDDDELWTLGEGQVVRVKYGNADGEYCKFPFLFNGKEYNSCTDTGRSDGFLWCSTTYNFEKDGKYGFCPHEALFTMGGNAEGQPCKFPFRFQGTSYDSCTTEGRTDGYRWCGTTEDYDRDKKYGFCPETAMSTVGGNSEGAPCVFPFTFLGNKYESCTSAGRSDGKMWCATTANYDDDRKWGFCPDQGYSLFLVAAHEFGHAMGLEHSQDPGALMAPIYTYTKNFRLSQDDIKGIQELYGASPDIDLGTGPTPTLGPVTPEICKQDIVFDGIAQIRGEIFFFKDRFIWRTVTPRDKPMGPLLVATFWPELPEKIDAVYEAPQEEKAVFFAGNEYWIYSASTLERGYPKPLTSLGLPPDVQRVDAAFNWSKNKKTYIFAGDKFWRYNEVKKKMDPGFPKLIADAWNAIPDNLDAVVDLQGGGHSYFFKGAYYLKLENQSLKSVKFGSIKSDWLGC
Sequence of Stromelysin-1 (P08254 whole entry): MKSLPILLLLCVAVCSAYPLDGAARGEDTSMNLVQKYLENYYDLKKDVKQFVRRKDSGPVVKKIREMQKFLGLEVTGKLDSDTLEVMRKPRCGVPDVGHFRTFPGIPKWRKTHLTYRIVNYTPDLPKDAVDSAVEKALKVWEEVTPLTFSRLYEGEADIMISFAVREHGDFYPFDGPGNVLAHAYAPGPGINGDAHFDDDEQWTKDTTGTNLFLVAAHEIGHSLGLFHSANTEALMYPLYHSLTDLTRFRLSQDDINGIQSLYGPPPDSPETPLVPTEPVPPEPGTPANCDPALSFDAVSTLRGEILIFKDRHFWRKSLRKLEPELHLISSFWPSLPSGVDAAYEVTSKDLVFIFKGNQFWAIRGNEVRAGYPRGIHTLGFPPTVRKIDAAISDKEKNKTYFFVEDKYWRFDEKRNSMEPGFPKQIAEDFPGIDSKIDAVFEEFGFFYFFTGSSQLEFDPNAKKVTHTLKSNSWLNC
Sequence of Matrix metalloproteinase-9 (P14780 whole entry): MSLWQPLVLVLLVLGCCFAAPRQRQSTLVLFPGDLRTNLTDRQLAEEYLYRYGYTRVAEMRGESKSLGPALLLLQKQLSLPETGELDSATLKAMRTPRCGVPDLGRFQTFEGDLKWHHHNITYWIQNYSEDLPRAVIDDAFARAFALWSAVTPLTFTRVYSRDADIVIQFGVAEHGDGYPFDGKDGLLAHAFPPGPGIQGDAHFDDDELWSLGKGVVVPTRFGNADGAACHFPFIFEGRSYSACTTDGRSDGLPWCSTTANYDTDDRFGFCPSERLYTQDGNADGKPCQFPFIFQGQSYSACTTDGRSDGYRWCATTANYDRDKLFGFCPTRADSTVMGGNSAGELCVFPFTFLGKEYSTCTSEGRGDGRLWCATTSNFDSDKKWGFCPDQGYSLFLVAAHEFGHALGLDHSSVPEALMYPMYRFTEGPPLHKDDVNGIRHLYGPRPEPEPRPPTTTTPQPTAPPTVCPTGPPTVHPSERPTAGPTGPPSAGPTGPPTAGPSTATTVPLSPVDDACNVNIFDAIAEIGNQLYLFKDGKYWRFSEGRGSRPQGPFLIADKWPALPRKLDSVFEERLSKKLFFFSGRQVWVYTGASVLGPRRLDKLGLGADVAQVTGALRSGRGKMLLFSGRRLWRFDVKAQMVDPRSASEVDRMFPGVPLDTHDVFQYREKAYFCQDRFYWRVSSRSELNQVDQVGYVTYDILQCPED

The term IC50 denotes the point on the concentration scale where inhibition reaches its midpoint. Low values mean higher potency, high ones lower potency. As to `CN1C(=O)N(C[C@H](C(=O)NO)[C@@H](CC2CCCC2)C(=O)N2CCCCC2)C(=O)C1(C)C`, the figures for the IC50 in series [1] and in series [2] were 58 nM and 154 nM, respectively.

For the molecule `O=C(O)[C@H]1[C@H](CN2C(=O)c3ccccc3C2=O)CC[C@@H]1SCc1ccc(-c2ccccc2)cc1`, the IC50 in [1] was 3800 nM; at Collagenase 3 it was 15 nM; at Stromelysin-1, 3000 nM; against Interstitial collagenase, more than 100000 nM; in [2], 2800 nM.

Regarding `O=C(O)[C@H]1[C@H](Cn2nnc3ccccc3c2=O)CC[C@@H]1Sc1ccc(-c2nc3ccccc3s2)cc1`, the half-inhibitory concentration (IC50) in series [1] was 661 nM; on Collagenase 3 it was 417 nM; on Stromelysin-1, 8000 nM; on Interstitial collagenase, more than 1000 nM; in [2], 829 nM.

As to `O=C(O)[C@H]1[C@H](Cn2nnc3ccccc3c2=O)CC[C@@H]1Sc1ccc(-c2nccs2)cc1`, the IC50 is more than 6000 nM in [1]; more than 100000 nM against Collagenase 3; more than 100000 nM against Stromelysin-1; more than 100000 nM against Interstitial collagenase; more than 8000 nM in series [2].

On to `O=C(O)[C@H]1[C@H](Cn2nnc3ccccc3c2=O)CC[C@@H]1Sc1ccc(-c2ccncc2)cc1`, for which the IC50 in series [1] is 341 nM; against Collagenase 3 it was 275 nM; at Stromelysin-1, 1200 nM; at Interstitial collagenase, more than 36000 nM; in [2] it was 176 nM.

As to `O=C(O)[C@H]1[C@H](CN2C(=O)c3ccccc3S2(=O)=O)CC[C@@H]1Sc1ccc(-c2ccc(Cl)cc2)cc1`, the IC50 is 35 nM in [1]; 80 nM at Collagenase 3; 474 nM on Stromelysin-1; 2100 nM on Interstitial collagenase; 13 nM in series [2].

As for `CC1(C)NC(=O)N(C[C@@H]2CC[C@H](Sc3ccc(-c4ccc(Cl)cc4)cc3)[C@H]2C(=O)O)C1=O`, the IC50 in [1] was found to be 3300 nM; against Collagenase 3 it was 3.1 nM; on Stromelysin-1, 9400 nM; at Interstitial collagenase it was 70000 nM; in series [2], 572 nM.

In the case of `O=C(O)[C@H]1[C@H](CN2C(=O)c3ccccc3C2=O)CC[C@@H]1SCCc1ccc(-c2ccccc2)cc1`, the IC50 stood at 12 nM in series [1]; 162 nM on Collagenase 3; 26 nM against Stromelysin-1; 45000 nM against Interstitial collagenase; 46 nM in series [2].

In the case of `O=C(O)[C@H]1[C@H](CN2C(=O)c3ccccc3C2=O)CC[C@@H]1Sc1ccc(-c2ccccc2)cc1`, the IC50 in series [1] was determined as 76 nM; on Collagenase 3 it was 66 nM; against Stromelysin-1 it was 278 nM; on Interstitial collagenase, 93 nM; in [2], 24 nM.

With `O=C(O)[C@H]1[C@H](CN2NNc3ccsc3C2=O)CC[C@@H]1Sc1ccc(-c2ccc(Cl)cc2)cc1`, the IC50 in series [1] was determined as 62 nM; against Collagenase 3 it was 133 nM; against Stromelysin-1, 216 nM; against Interstitial collagenase, 4400 nM; in [2], 20 nM.

With `O=C(O)[C@H]1[C@H](Cn2nc3n(c2=O)CCCCC3)CC[C@@H]1Sc1ccc(-c2ccc(Cl)cc2)cc1`, the IC50 is 3800 nM in series [1]; 5.1 nM at Collagenase 3; 18000 nM on Stromelysin-1; more than 10000 nM against Interstitial collagenase; 1700 nM in series [2].

As for `N#Cc1ccc(-c2ccc(S[C@H]3CC[C@@H](Cn4c(=O)nc5ccccn5c4=O)[C@@H]3C(=O)O)cc2)cc1`, the IC50 in series [1] is 31 nM; on Collagenase 3, 31 nM; against Stromelysin-1, 103 nM; against Interstitial collagenase, more than 1000 nM; in [2] it was 20 nM.

With `O=C(O)[C@H]1[C@H](CN2C(=O)c3ccccc3C2=O)CC[C@@H]1S(=O)(=O)CCc1ccc(-c2ccc(Cl)cc2)cc1`, in the series filed under Homo sapiens [3], the Absorption is 92%. The IC50 was found to be 39 nM in series [1]; 808 nM at Collagenase 3; 64 nM against Stromelysin-1; 5400 nM against Interstitial collagenase; 76 nM in [2]. Further, the No. of metastases with Mus musculus [4] came to 78; with Mus musculus [6], 109. For the same molecule, the figures for the MF in the series listed under Homo sapiens [5] and in the series filed under Rattus norvegicus were 91% and 58%, respectively.

As to `O=C(O)[C@H]1[C@H](Cn2nnc3ccccc3c2=O)CC[C@@H]1S(=O)(=O)CCc1ccc(-c2ccc(Cl)cc2)cc1`, the IC50 was 132 nM in [1]; 2.8 nM on Collagenase 3; 253 nM at Stromelysin-1; more than 100000 nM against Interstitial collagenase; 383 nM in series [2].

`O=C(O)[C@H]1[C@H](Cn2nc3ccccn3c2=O)CC[C@@H]1Sc1ccc(-c2ccc(Cl)cc2)cc1`: the IC50 in series [1] was 37 nM; against Collagenase 3, 32 nM; against Stromelysin-1, 184 nM; against Interstitial collagenase, 10000 nM; in [2] it was 25 nM.

Regarding `CSc1ccc(-c2ccc(S[C@H]3CC[C@@H](Cn4nnc5ccccc5c4=O)[C@@H]3C(=O)O)cc2)cc1`, the IC50 in series [1] was 4 nM; against Collagenase 3, 13 nM; on Stromelysin-1, 21 nM; on Interstitial collagenase it was more than 10000 nM; in [2], 5 nM.

On to `O=C(O)[C@H]1[C@H](CN2C(=O)c3ccccc3C2=O)CC[C@@H]1S(=O)(=O)CCc1ccc(-c2ccc(F)cc2)cc1`, for which the IC50 in series [1] was found to be 47 nM; at Collagenase 3 it was 296 nM; at Stromelysin-1, 316 nM; in [2], 76 nM.

For `O=C(O)[C@H]1[C@H](Cn2c(=O)nc3ccccn3c2=O)CC[C@@H]1Sc1ccc(-c2ccc(Cl)cc2)cc1`, the IC50 is 30 nM in series [1]; 27 nM at Collagenase 3; 134 nM on Stromelysin-1; more than 10000 nM against Interstitial collagenase; 9 nM in series [2].

Regarding `O=C(O)[C@H]1[C@H](Cn2nnc3ccccc3c2=O)CC[C@@H]1SCCc1ccc(-c2ccc(Cl)cc2)cc1`, the Absorption in the series filed under Homo sapiens [3] worked out at 91%. The IC50 in [1] was 24 nM; against Collagenase 3 it was 391 nM; against Stromelysin-1, 62 nM; on Interstitial collagenase, more than 70000 nM; in series [2], 106 nM. Further, the No. of metastases with Mus musculus [4] was found to be 51; in the series on Mus musculus [7] it was 65; in the series with Mus musculus [6], 31; with Mus musculus [8], 80. In addition, the MF was 63% in the series filed under Homo sapiens [5] and 76% in the series listed under Rattus norvegicus.

On to `O=C(O)[C@H]1[C@H](Cn2nnc3ccccc3c2=O)CC[C@@H]1Sc1ccc(-c2c[nH]nn2)cc1`, for which the IC50 (in series [1]; at Collagenase 3; at Stromelysin-1; against Interstitial collagenase; in series [2]) was more than 100000 nM in each case.

Turning to `O=C(O)[C@@H]1[C@@H](Cn2nnc3ccccc3c2=O)CC[C@H]1Sc1ccc(-c2ccc(Cl)cc2)cc1`, the IC50 in series [1] came out at 3000 nM; against Collagenase 3, 1.9 nM; on Stromelysin-1, 5200 nM; against Interstitial collagenase, 67000 nM; in [2] it was 743 nM.

As to `CSc1ccc(-c2ccc(S[C@H]3CC[C@@H](Cn4c(=O)nc5ccccn5c4=O)[C@@H]3C(=O)O)cc2)cc1`, the IC50 is 16 nM in series [1]; 195 nM against Collagenase 3; 305 nM on Stromelysin-1; 63000 nM on Interstitial collagenase; 14 nM in series [2].

Turning to `O=C(O)[C@H]1[C@H](CN2NNc3nc[nH]c3C2=O)CC[C@@H]1Sc1ccc(-c2ccc(Cl)cc2)cc1`, the IC50 was 642 nM in [1]; 682 nM against Collagenase 3; 21 nM against Stromelysin-1; 6600 nM against Interstitial collagenase; 130 nM in [2].

Turning to `O=C(O)[C@H]1[C@H](CN2C(=O)c3ccccc3C2=O)CC[C@@H]1SCCc1ccc(-c2ccc(Cl)cc2)cc1`, the Absorption in the series listed under Homo sapiens [3] was found to be 94%. The IC50 is 13 nM in series [1]; 129 nM at Collagenase 3; 45 nM against Stromelysin-1; 50000 nM at Interstitial collagenase; 73 nM in series [2]. For the same molecule, the No. of metastases with Mus musculus [4] was 96; in the series on Mus musculus [7], 69; with Mus musculus [6], 43; with Mus musculus [8], 64.5. Besides, the figures for the MF in the series listed under Homo sapiens [5] and in the series listed under Rattus norvegicus were 61% and 43%, respectively.

Regarding `N#Cc1ccc(-c2ccc(S[C@H]3CC[C@@H](Cn4nnc5ccccc5c4=O)[C@@H]3C(=O)O)cc2)cc1`, the IC50 in series [1] was 24 nM; at Collagenase 3, 11 nM; at Stromelysin-1 it was 5 nM; against Interstitial collagenase it was more than 10000 nM; in [2], 13 nM.

With `O=C(O)[C@H]1[C@H](Cn2nnc3ccccc3c2=O)CC[C@@H]1S(=O)(=O)c1ccc(-c2ccc(Cl)cc2)cc1`, the IC50 is 512 nM in series [1]; 1.8 nM against Collagenase 3; 694 nM against Stromelysin-1; more than 100000 nM against Interstitial collagenase; 83 nM in series [2].
